This is an account of results in ChEMBL document CHEMBL1139860, “Cytotoxic germacranolides and acyclic diterpenoides from the seeds of Carpesium triste” (J Nat Prod, 2007).

Holding throughout (type): cell-based
The nature of test [1]: Cytotoxicity against human SMMC7721 cells after 48 hrs. The following applies: SMMC-7721, 48 h. The essentials:
(§1)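 SRB assay. Exponentially growing cells were seeded at 5 × 10^3 per well and incubated 24 h, then exposed 48 h to 5-6 concentrations per run, with vincristine sulfate as positive control. Extracted dye absorbance was read at 515 nm. Percent survival was calculated against untreated cells set at 100%. Done in triplicate.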

Test [2] can be described thus: Cytotoxicity against human L02 cells after 48 hrs. The conditions noted are these: L02, 48 h. The method, boiled down: as §1
Test [3] has as its system HL-60. The test is described as follows: Cytotoxicity against human HL60 cells after 48 hrs. The conditions noted are these: HL-60, 48 h. The essentials:
as §1

Converted amounts (≈) assume the structure as drawn.

Usually IC50 stands for the concentration needed to halve the response being measured. A lower IC50 goes with inhibition by little substance. Take `C=C1C(=O)O[C@H]2[C@H]1[C@@H](OC(=O)/C(C)=C\C)C(=O)[C@H](C)CCC[C@](C)(O)[C@@H]2OC(=O)C(C)C`: the half-inhibitory concentration (IC50) in test [1] amounted to 46.3 µg/mL (≈ 103 µM); in test [2], 72.4 µg/mL (≈ 161 µM); in test [3], 3.4 µg/mL (≈ 7.55 µM).

On to `C=C1C(=O)O[C@H]2[C@H]1[C@@H](OC(=O)C(C)C)[C@H](O)[C@H](C)CCC(=O)[C@](C)(O)[C@@H]2OC(=O)C(C)C`, for which the concentration for half-maximal inhibition (IC50) in test [1] came out at 33.5 µg/mL (≈ 73.7 µM); in test [2] it was 42.3 µg/mL (≈ 93.1 µM); in test [3] it was 3.2 µg/mL (≈ 7.04 µM).

On to `CC(=O)OC/C(=C\CC/C(C)=C/CO)CCC[C@H](C)[C@H](O)CC=C(C)C`, for which the IC50 in test [1], in test [2] and in test [3] was > 100 µg/mL in each case.

For the molecule `C=C1C(=O)O[C@H]2[C@H]1[C@@H](O)[C@H](OC(=O)CC(C)C)[C@H](C)CCC(=O)[C@](C)(O)[C@@H]2OC(=O)C(C)CC` (stereo not given in full), the IC50 in test [1] was found to be 29.7 µg/mL (≈ 61.5 µM); in test [2], 57.5 µg/mL (≈ 119 µM); in test [3] it was 10.3 µg/mL (≈ 21.3 µM).

As to `CC(C)=CC[C@@H](O)[C@@H](C)CCC/C(C)=C/CC/C(C)=C/CO`, the half-inhibitory concentration (IC50) was > 100 µg/mL in test [1], > 100 µg/mL in test [2] and 42.4 µg/mL (≈ 137 µM) in test [3].

Consider `CC(=O)OC/C=C(\C)CC/C=C(/CCC[C@H](C)[C@H](O)CC=C(C)C)COC(C)=O`, for which the IC50 amounted to 12.5 µg/mL (≈ 30.6 µM) in test [1], 31.3 µg/mL (≈ 76.6 µM) in test [2] and 20.2 µg/mL (≈ 49.4 µM) in test [3].

As to `C=C1C(=O)O[C@H]2[C@H]1[C@@H](O)[C@H](OC(=O)CC(C)C)[C@H](C)CCC(=O)[C@](C)(O)[C@@H]2OC(=O)C(C)C`, the IC50 in test [1] came out at 44.8 µg/mL (≈ 95.6 µM); in test [2] it was 23.1 µg/mL (≈ 49.3 µM); in test [3], 1.7 µg/mL (≈ 3.63 µM).

For `C=C1C(=O)O[C@H]2[C@H]1[C@@H](OC(=O)C(C)C)C(=O)[C@H](C)CCC[C@](C)(O)[C@@H]2OC(=O)C(C)C` [INCASPITOLIDE A], the IC50 is 97.1 µg/mL (≈ 221 µM) in test [1], 86.4 µg/mL (≈ 197 µM) in test [2] and 11.8 µg/mL (≈ 26.9 µM) in test [3].

In the case of `C=C1C(=O)O[C@H]2[C@H]1[C@@H](O)[C@H](OC(=O)C(C)C)[C@H](C)CCC(=O)[C@](C)(O)[C@@H]2OC(=O)C(C)C` [INCASPITOLIDE D], the concentration for half-maximal inhibition (IC50) in test [1] amounted to 62.5 µg/mL (≈ 138 µM); in test [2] it was 95.7 µg/mL (≈ 211 µM); in test [3], 14.3 µg/mL (≈ 31.5 µM).

`CC[C@]1(O)C[C@H]2CN(CCc3c([nH]c4ccccc34)[C@@](C(=O)OC)(c3cc4c(cc3OC)N(C=O)[C@H]3[C@@](O)(C(=O)OC)[C@H](OC(C)=O)[C@]5(CC)C=CCN6CC[C@]43[C@@H]65)C2)C1.O=S(=O)(O)O` [VINCRISTINE SULFATE]: the IC50 in test [1] is 26.7 µg/mL; in test [2], 28.4 µg/mL; in test [3], 11.2 µg/mL.
